No end group written: not given here.
What was measured:
alpha 5 beta 1 integrin [1] = target: T1, alpha 5 beta 1 integrin (Homo sapiens, UniProt P05556+P08648); assay type: binding; details: unrelated cyclic control peptide
alpha 5 beta 1 integrin [2] = target: alpha 5 beta 1 integrin (UniProt G3HZ55+P08648); experiment: Cell attachment assay: B2/a27 cells on fibronectin; assay type: cell-based, human
alpha 5 beta 1 integrin [3] = target: T1, alpha 5 beta 1 integrin; assay type: binding; details: control peptide; not shown
alpha 5 beta 1 integrin [4] = target: T1, alpha 5 beta 1 integrin; assay type: binding
[5] = target: alpha IIb beta 3 integrin (Homo sapiens, UniProt P05106+P08514); experiment: Binding to wells coated with alpha IIb beta 3 integrin
alpha v beta 3 integrin = alpha v beta 3 integrin (Homo sapiens, UniProt P05106+P06756); assay type: binding
Sequence of alpha v beta 3 integrin (P06756 891-1048): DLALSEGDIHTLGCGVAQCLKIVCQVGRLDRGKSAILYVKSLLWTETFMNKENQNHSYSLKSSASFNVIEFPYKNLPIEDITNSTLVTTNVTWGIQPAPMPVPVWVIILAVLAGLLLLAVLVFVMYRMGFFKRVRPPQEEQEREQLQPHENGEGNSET
Sequence of alpha v beta 3 integrin (P05106 27-788): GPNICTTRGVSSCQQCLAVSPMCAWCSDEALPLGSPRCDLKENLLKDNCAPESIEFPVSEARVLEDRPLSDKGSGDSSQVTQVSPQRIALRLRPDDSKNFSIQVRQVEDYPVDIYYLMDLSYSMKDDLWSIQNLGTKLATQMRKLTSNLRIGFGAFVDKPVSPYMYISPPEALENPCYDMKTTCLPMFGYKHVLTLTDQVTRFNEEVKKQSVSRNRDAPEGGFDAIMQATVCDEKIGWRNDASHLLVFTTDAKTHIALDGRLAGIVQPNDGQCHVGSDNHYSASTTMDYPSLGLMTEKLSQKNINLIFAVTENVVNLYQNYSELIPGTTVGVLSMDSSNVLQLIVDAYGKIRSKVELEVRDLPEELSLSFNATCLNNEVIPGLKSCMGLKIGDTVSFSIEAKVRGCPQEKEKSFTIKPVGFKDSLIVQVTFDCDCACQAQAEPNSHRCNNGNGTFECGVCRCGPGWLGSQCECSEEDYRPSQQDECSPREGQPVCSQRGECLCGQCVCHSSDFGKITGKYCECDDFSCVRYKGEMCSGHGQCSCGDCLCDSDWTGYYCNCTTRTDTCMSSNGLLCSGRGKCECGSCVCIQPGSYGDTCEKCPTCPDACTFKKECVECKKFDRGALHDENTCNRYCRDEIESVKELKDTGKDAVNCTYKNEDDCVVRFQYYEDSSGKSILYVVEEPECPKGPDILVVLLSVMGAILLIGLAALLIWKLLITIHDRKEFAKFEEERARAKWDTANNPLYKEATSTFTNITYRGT
Sequence of alpha v beta 3 integrin (P06756 31-889): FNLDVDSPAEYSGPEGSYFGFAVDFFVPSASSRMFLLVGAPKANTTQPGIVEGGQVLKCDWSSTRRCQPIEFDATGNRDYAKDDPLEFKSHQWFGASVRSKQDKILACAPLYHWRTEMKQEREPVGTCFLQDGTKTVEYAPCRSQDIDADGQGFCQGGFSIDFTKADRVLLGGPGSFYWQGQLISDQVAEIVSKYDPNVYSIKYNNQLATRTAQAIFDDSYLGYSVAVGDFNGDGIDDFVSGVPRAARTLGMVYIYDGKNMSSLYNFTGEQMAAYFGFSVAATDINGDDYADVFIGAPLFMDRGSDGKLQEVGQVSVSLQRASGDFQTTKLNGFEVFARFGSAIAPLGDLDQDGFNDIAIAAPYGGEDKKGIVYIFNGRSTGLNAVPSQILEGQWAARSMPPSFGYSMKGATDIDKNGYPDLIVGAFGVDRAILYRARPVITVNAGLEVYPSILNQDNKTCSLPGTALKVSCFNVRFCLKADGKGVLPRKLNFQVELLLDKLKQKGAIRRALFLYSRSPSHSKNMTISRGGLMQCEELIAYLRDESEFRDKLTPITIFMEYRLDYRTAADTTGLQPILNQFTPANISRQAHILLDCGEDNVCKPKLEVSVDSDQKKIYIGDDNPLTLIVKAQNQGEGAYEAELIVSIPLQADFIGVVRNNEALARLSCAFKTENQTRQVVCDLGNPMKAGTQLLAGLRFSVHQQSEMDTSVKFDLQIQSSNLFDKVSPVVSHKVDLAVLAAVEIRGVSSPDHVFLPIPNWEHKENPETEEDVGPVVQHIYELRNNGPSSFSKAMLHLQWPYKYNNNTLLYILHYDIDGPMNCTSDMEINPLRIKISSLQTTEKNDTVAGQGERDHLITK
Procedure, shortened: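 Human placental αvβ3 (octyl glucoside extract with 1 mM MnCl2 and 1 mM CaCl2) coated in microtiter wells. Phage incubated 1 h at room temperature, then washed five times. Bound phage infected K91kan bacteria for 10 min at 37°C, then grown in Terrific broth with tetracycline and kanamycin (30 min at 37°C, then overnight at room temperature with shaking). Bacterial growth read as A600.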

T1 sequence (P08648 42-894 limits assumed): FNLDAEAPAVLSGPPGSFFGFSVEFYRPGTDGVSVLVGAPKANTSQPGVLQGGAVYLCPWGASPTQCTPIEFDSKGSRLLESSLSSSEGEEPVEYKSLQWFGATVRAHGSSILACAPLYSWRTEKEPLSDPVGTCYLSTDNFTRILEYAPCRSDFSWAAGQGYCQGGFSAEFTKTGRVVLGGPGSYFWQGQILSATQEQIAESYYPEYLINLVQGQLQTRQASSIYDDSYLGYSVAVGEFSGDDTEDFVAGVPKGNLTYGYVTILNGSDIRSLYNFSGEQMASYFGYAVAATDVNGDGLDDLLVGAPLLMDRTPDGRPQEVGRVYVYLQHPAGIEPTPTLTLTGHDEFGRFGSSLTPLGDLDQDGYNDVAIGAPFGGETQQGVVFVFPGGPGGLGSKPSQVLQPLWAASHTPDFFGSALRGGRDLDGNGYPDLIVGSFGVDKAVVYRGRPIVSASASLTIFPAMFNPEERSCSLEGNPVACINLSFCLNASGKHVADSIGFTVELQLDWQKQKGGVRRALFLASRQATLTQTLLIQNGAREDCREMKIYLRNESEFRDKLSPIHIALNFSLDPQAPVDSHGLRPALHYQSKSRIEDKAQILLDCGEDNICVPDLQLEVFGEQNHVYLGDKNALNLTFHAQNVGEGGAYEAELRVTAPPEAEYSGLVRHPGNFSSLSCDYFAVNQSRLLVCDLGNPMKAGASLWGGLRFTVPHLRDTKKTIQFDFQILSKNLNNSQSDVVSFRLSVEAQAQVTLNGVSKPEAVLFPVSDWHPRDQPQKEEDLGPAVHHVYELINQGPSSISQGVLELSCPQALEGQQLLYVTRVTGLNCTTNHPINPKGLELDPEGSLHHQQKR
T1 sequence (P08648 895-1049 limits assumed): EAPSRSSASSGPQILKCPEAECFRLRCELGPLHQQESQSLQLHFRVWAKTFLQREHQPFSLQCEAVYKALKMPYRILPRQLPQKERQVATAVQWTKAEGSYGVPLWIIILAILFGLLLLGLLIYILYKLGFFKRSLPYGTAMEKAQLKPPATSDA
T1 sequence (P05556 21-798): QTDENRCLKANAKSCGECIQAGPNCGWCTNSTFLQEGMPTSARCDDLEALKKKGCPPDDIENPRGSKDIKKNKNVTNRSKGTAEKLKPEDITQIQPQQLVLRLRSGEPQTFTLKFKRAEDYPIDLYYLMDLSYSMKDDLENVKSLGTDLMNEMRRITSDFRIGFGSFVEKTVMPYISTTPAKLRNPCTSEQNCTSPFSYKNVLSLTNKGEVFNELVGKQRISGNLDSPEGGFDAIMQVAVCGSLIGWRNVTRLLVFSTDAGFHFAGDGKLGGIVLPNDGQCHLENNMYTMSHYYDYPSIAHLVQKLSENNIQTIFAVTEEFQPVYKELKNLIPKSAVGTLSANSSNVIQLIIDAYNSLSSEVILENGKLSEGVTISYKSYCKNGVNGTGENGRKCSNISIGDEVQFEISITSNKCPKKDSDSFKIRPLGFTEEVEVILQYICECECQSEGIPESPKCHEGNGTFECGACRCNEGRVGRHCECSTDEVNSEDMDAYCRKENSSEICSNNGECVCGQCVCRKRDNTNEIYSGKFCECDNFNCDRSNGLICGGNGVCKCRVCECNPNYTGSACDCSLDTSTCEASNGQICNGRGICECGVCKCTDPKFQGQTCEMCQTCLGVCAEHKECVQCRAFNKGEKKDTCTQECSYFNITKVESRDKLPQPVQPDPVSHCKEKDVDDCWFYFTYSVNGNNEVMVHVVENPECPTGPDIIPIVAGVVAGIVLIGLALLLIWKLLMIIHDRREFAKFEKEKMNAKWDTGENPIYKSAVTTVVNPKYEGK
Sequence of alpha 5 beta 1 integrin (UniProt G3HZ55+P08648) (P08648 42-894 limits assumed): as the sequence (P08648 42-894 limits assumed) above
Sequence of alpha 5 beta 1 integrin (UniProt G3HZ55+P08648) (P08648 895-1049 limits assumed): as the sequence (P08648 895-1049 limits assumed) above
Sequence of alpha 5 beta 1 integrin (UniProt G3HZ55+P08648) (G3HZ55 21-798): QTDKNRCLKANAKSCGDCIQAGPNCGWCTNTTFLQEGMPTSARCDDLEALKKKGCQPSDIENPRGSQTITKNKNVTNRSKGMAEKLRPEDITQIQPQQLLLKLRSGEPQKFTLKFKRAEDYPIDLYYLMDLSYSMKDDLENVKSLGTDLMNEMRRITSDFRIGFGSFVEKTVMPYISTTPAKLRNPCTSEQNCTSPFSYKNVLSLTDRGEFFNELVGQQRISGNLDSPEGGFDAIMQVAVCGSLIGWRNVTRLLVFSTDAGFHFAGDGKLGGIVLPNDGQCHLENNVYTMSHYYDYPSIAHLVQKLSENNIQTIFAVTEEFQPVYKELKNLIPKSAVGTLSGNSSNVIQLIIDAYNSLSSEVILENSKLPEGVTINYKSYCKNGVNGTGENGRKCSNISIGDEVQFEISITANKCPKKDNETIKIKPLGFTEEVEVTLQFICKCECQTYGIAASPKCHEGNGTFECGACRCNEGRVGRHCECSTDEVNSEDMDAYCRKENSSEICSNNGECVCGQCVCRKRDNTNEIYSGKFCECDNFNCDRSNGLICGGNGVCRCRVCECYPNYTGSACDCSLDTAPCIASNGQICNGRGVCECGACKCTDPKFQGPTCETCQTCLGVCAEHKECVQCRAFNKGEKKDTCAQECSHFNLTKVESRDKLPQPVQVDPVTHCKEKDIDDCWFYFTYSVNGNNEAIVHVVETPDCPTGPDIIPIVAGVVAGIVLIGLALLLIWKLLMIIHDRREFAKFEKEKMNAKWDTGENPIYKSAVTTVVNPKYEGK

GA*CSPYFLRLC*GA (disulfide)
Effect on binding of 125I-labeled fibronectin to alpha 5 beta 1 (alpha 5 beta 1 integrin [1]): no significant effect

GACRRETAWACGA [GACRRETAWACGA not cyclized]
Activity of peptide not cyclized by oxidation (alpha 5 beta 1 integrin [2]; relative to cyclic *CRRETAWAC*): reduced activity

GRGESP [reference compound]
Effect on alpha 5 beta 1-mediated cell attachment to fibronectin (alpha 5 beta 1 integrin [2]; control peptide): no effect
Effect on binding of RRETAWA-containing phage to alpha 5 beta 1 (alpha 5 beta 1 integrin [3]): no effect

RGAPRAW (disulfide (positions not given here))
Binding of phage clone to microtiter wells coated with alpha 5 beta 1 (alpha 5 beta 1 integrin [4]): bound weakly

RRETAWA (disulfide (positions not given here)) [RRETAWA-phage]
Binding of phage clone to microtiter wells coated with alpha 5 beta 1 (alpha 5 beta 1 integrin [4]): avidly
Binding to the alpha IIb beta 3 integrin [5]: did not bind
Binding of phage clone to microtiter wells coated with alpha v beta 3 (alpha v beta 3 integrin): only weakly

STSDVGG (disulfide (positions not given here))
Binding of phage clone to microtiter wells coated with alpha 5 beta 1 (alpha 5 beta 1 integrin [4]): significantly over the background

TLVPSRS (disulfide (positions not given here))
Binding of phage clone to microtiter wells coated with alpha 5 beta 1 (alpha 5 beta 1 integrin [4]): significantly over the background

VFSIAHE (disulfide (positions not given here))
Binding of phage clone to microtiter wells coated with alpha 5 beta 1 (alpha 5 beta 1 integrin [4]): significantly over the background

VRLNSLA (disulfide)
Binding of phage clone to microtiter wells coated with alpha 5 beta 1 (alpha 5 beta 1 integrin [4]): significantly over the background

Source: paper PMC2119941 (The Journal of Cell Biology, 1994)
